Values after ≈ are worked out from the molar mass of the structure shown. Active and inactive are the calls of the source. The calls are words filed in the database; no cut-off is given here.
How the values were obtained:
[1] = Antioxidant activity assessed DPPH scavenging activity; assay type: functional
Procedure, shortened: (§1)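 DPPH free-radical scavenging was measured in a cell-free system, with IC50 determined. Constituents were also screened at 500 μM.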

[2] = Antioxidant activity assessed DPPH scavenging activity at 500 uM; assay type: functional; procedure, shortened: as §1
[3] = (§2) Anti-inflammatory activity in human neutrophils assessed as inhibition of FMLP/CB-induced elastase release; assay type: functional, cell-based; details: Neutrophil
Procedure, shortened: (§3)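 Human neutrophils were activated with FMLP plus cytochalasin B (FMLP/CB). IC50 is the concentration giving 50% inhibition of the response. Values are mean ± SEM, n = 3–4.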

[4] = (§4) Anti-inflammatory activity in human neutrophils assessed as inhibition of FMLP/CB-induced superoxide anion generation; assay type: functional, cell-based; details: Neutrophil; procedure, shortened: as §3
[5] = Anti-inflammatory activity in human neutrophils assessed as inhibition of FMLP/CB-induced elastase release at 10 ug/mL; assay type: functional; details: Neutrophil
Procedure, shortened: (§5)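 Human neutrophils were activated with FMLP/CB. Percentage inhibition of the response was measured with samples at 10 μg/mL. Values are mean ± SEM, n = 3–4, and significance was tested against the control value.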

[6] = Anti-inflammatory activity in human neutrophils assessed as inhibition of FMLP/CB-induced superoxide anion generation at 10 ug/mL; assay type: functional; details: Neutrophil; procedure, shortened: as §5
[7] = tested on: Neutrophil; experiment: as §2; assay type: functional, cell-based; procedure, shortened: as §3
[8] = tested on: Neutrophil; experiment: as §4; assay type: functional, cell-based; procedure, shortened: as §3

| SMILES | inhibition [2] | other results |
| --- | --- | --- |
| O=c1c(-c2ccc(O)c(O)c2)coc2cc(O)ccc12 | – | IC50 [1]: 32 µM |
| CC(C)[C@@H](C)/C=C/[C@@H](C)[C@H]1CC[C@H]2C3=CC=C4C[C@@H](O[C@@H]5O[C@H](CO)[C@@H](O)[C@H](O)[C@H]5O)CC[C@]4(C)[C@H]3CC[C@]12C | inactive | IC50 [3]: 5.62 µg/mL (≈ 10.1 µM); IC50 [4]: 5.42 µg/mL (≈ 9.7 µM) |
| CC(C)C[C@@H]1NC(=O)[C@@H]2CC[C@@H](O)N2C1=O | inactive | – |
| CC(C)[C@@H]1NC(=O)[C@@H]2CCCN2C1=O | inactive | – |
| Cc1occc(=O)c1O | inactive | – |
| O=C(O)c1cc2c([nH]c3ccccc32)c(-c2ccc(CO)o2)n1 | inactive | – |
| O=C(O)c1ccco1 | inactive | – |
| O=C1C[C@H](O)[C@@H](CO)O1 | inactive | – |
| O=C1N[C@@H](Cc2ccc(O)cc2)C(=O)N2CCC[C@@H]12 | inactive | – |
| O=C1N[C@@H](Cc2ccccc2)C(=O)N2CCC[C@@H]12 | inactive | – |
| O=C1O[C@H]([C@@H](O)CO)C(O)=C1O [ASCORBIC ACID] | – | IC50 [1]: 38.6 µM |
| O=c1c(-c2ccc(O)cc2)coc2cc(O)ccc12 [DAIDZEIN] | inactive | IC50 [4]: 6.19 µg/mL (≈ 24.3 µM) |
| COc1cc(/C=C/C(=O)O[C@H]2CC[C@]34C[C@]35CC[C@]3(C)[C@@H]([C@H](C)CCC=C(C)C)CC[C@@]3(C)[C@@H]5CC[C@H]4C2(C)C)ccc1O [GAMMA ORYZANOL] | inactive | inhibition at 10 µg/mL [5]: 41.6%; inhibition at 10 µg/mL [6]: 28.2% |
| COc1ccc2c(c1)c(CC(=O)O)c(C)n2C(=O)c1ccc(Cl)cc1 [INDOMETHACIN] | inactive | IC50 [3]: 32 µg/mL (≈ 89.4 µM); IC50 [4]: 38.3 µg/mL (≈ 107 µM) |
| OCc1ccc(-c2nccc3c2[nH]c2ccccc23)o1 [PERLOLYRIN] | inactive | inhibition [7]: Dose-dependent effect; IC50 [3]: 1.68 µg/mL (≈ 6.36 µM); inhibition [8]: Dose-dependent effect; IC50 [4]: 0.45 µg/mL (≈ 1.7 µM) |

Reference: ChEMBL document CHEMBL1821666, “Anti-inflammatory principles from Cordyceps sinensis” (J Nat Prod, 2011)
